Consider two compounds from ChEMBL document CHEMBL1126177, “Synthesis and biological evaluation of N alpha-(5-deaza-5,6,7,8-tetrahydropteroyl)-L-ornithine” (J Med Chem, 1992).

As usually defined, the inhibition is the share of the control response that was lost under treatment. A high value points to a strong effect.

The test system of experiment [1] is MCF7. The experiment can be described thus: In vitro effect on tetrahydrofolate (THF) in MCF-7 cells at 1 uM(control= 1.0); Folate pools. It is filed as functional, Homo sapiens.
Experiment [2] relates to MCF7. The experiment can be described thus: In vitro effect on 10-formyldihydrofolate (10-CHO-DHF) in MCF-7 cells at 1 uM(control= 0.2); Folate pools. It is filed as functional, Homo sapiens.
For experiment [3], the system named is MCF7. The experiment can be described thus: In vitro effect on 10-formylfolic acid (10-CHO-FA) in MCF-7 cells at 1 uM(control= 0.1); Folate pools. It is filed as functional, Homo sapiens.
In experiment [4] the test system is MCF7. The experiment can be described thus: In vitro effect on 5-formyltetrahydrofolate (5-CHO-THF) in MCF-7 cells at 1 uM(control= 0.1); Folate pools. It is filed as functional, Homo sapiens.
The subject of experiment [5] is MCF7. The experiment can be described thus: In vitro effect on dihydrofolate (DHF) in MCF-7 cells at 1 uM(control= 0.2); Folate pools. It is filed as functional, Homo sapiens.
Experiment [6] relates to MCF7. Description: In vitro effect on 10-formyltetrahydrofolate (10-CHO-THF) in MCF-7 cells at 1 uM(control= 1.7); Folate pools. It is filed as functional, Homo sapiens.
The subject of experiment [7] is MCF7. The experiment can be described thus: In vitro effect on total folates in MCF-7 cells at 1 uM(control= 4.0); Folate pools. In kind it is functional, Homo sapiens.
In experiment [8] the test system is MCF7. The experiment can be described thus: In vitro effect on folic acid (FA) in MCF-7 cells at 1 uM(control= 0.0); Folate pools. It is filed as functional, Homo sapiens.
Experiment [9] relates to MCF7. The experiment can be described thus: In vitro effect on 5-methyltetrahydrofolate (5-CH3-THF) in MCF-7 cells at 1 uM(control= 0.7); Folate pools. In kind it is functional, Homo sapiens.
For experiment [10], the system named is MCF7. Description: In vitro effect on 10-formyltetrahydrofolate (10-CHO-THF) in MCF-7 cells at 50 uM (control= 1.7); Folate pools. It is filed as functional, Homo sapiens.
The subject of experiment [11] is MCF7. Description: In vitro effect on 10-formyldihydrofolate (10-CHO-DHF) in MCF-7 cells at 100 uM (control= 0.2); Folate pools. It is filed as functional, Homo sapiens.
For experiment [12], the system named is MCF7. The experiment can be described thus: In vitro effect on 10-formyltetrahydrofolate (10-CHO-THF) in MCF-7 cells at 100 uM (control= 1.7); Folate pools. In kind it is functional, Homo sapiens.
In experiment [13] the test system is MCF7. The experiment can be described thus: In vitro effect on folic acid (FA) in MCF-7 cells at 100 uM (control= 0.0); Folate pools. It is filed as functional, Homo sapiens.
In experiment [14] the test system is MCF7. Description: In vitro effect on 5-formyltetrahydrofolate (5-CHO-THF) in MCF-7 cells at 50 uM(control=0.1); Folate pools. It is filed as functional, Homo sapiens.
Experiment [15] concerns the target Thymidylate synthase (Homo sapiens, UniProt P04818). The experiment can be described thus: Compound was evaluated for the inhibition of thymidylate synthase obtained from human. Conditions: read-out: I50. In a few lines: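 Human thymidylate synthase came from an SV40-transformed fibroblast line, cloned and expressed in E. coli, and purified to homogeneity by affinity chromatography. Activity was measured by the ³H-release method.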

Experiment [16] has as its system MCF7. Description: In vitro effect on tetrahydrofolate (THF) in MCF-7 cells at 100 uM(control= 1.0); Folate pools. In kind it is functional, Homo sapiens.
Experiment [17] relates to MCF7. Description: In vitro effect on total folates in MCF-7 cells at 100 uM(control= 4.0); Folate pools. It is filed as functional, Homo sapiens.
The target in experiment [18] is Bifunctional purine biosynthesis protein ATIC (Homo sapiens) (UniProt P31939). The experiment can be described thus: Compound was evaluated for the inhibition of 5-aminoimidazole-4-carboxamide ribonucleotide transformylase obtained from human at 100 uM. In a few lines: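 AICAR transformylase partially purified from human MOLT-4 cells by a modified literature procedure. Activity was followed with a continuous spectrophotometric assay.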
Sequence of Bifunctional purine biosynthesis protein ATIC (Homo sapiens) (P31939 whole entry, looked up): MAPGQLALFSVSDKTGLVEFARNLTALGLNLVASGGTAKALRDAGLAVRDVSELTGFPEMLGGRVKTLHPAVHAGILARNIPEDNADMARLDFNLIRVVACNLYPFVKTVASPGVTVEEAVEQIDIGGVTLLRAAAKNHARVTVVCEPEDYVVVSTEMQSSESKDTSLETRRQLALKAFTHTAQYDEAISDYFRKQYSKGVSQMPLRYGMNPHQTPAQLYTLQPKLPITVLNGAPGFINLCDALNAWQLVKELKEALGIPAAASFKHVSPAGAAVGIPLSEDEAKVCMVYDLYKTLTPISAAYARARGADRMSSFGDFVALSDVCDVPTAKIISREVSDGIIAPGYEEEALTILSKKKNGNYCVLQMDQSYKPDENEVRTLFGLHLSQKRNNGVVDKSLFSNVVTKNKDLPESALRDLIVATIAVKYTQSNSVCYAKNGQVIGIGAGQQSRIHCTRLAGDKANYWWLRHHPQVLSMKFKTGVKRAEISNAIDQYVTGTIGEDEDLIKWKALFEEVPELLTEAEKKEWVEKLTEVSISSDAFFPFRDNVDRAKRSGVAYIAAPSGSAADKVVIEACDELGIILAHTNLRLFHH

The subject of experiment [19] is MCF7. Description: In vitro effect on 5-methyltetrahydrofolate (5-CH3-THF) in MCF-7 cells at 50 uM(control=0.7); Folate pools. It is filed as functional, Homo sapiens.
Experiment [20] has as its target T1, Dihydrofolate reductase (Homo sapiens, UniProt P00374).
T1 sequence (P00374 whole entry): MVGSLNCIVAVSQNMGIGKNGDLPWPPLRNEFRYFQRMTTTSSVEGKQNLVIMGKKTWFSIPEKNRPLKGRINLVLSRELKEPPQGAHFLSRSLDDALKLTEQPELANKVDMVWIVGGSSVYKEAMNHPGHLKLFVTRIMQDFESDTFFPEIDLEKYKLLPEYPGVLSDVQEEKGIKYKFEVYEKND
Description: Compound was evaluated for the inhibition of dihydrofolate reductase obtained from human. Conditions: read-out: I50.

Experiment [21] relates to MCF7. Description: In vitro effect on 10-formylfolic acid (10-CHO-FA) in MCF-7 cells at 50 uM(control= 0.1); Folate pools. It is filed as functional, Homo sapiens.
Experiment [22] deals with MCF7. Description: In vitro effect on dihydrofolate (DHF) in MCF-7 cells at 50 uM (control=0.2); Folate pools. In kind it is functional, Homo sapiens.
The subject of experiment [23] is MCF7. Description: In vitro effect on folic acid (FA) in MCF-7 cells at 50 uM (control= 0.0); Folate pools. In kind it is functional, Homo sapiens.
In experiment [24] the test system is MCF7. Description: In vitro effect on tetrahydrofolate (THF) in MCF-7 cells at 50 uM (control=1.0); Folate pools. In kind it is functional, Homo sapiens.
Experiment [25] has as its system MCF7. Description: In vitro effect on 5-formyltetrahydrofolate (5-CHO-THF) in MCF-7 cells at 100 uM (control= 0.1); Folate pools. In kind it is functional, Homo sapiens.
Experiment [26] concerns MCF7. The experiment can be described thus: In vitro effect on dihydrofolate (DHF) in MCF-7 cells at 100 uM (control= 0.2); Folate pools. It is filed as functional, Homo sapiens.
The test system of experiment [27] is MCF7. Description: In vitro effect on 10-formyldihydrofolate (10-CHO-DHF) in MCF-7 cells at 50 uM (control= 0.2); Folate pools. It is filed as functional, Homo sapiens.
The test system of experiment [28] is MCF7. The experiment can be described thus: In vitro effect on 5-methyltetrahydrofolate (5-CH3-THF) in MCF-7 cells at 100 uM (control= 0.7); Folate pools. It is filed as functional, Homo sapiens.
Experiment [29] concerns MCF7. Description: In vitro effect on 10-formylfolic acid (10-CHO-FA) in MCF-7 cells at 100 uM(control= 0.1); Folate pools. In kind it is functional, Homo sapiens.
Experiment [30] deals with MCF7. Description: In vitro effect on total folates in MCF-7 cells at 50 uM (control= 4.0); Folate pools. In kind it is functional, Homo sapiens.

Sequence of Thymidylate synthase (P04818 whole entry): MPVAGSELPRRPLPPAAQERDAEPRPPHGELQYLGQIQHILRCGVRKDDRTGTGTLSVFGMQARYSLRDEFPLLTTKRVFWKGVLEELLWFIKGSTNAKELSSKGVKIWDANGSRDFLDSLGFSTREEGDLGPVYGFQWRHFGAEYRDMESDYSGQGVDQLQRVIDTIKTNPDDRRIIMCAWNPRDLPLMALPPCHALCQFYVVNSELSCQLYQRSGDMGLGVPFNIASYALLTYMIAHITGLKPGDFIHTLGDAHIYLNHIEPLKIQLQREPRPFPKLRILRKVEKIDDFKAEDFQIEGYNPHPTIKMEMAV

For the compound `CN(Cc1cnc2nc(N)nc(N)c2n1)c1ccc(C(=O)N[C@@H](CCC(=O)O)C(=O)O)cc1` [METHOTREXATE], the Activity is 0.4 pM (10e6*cells)-1 in experiment [1]; 0.6 pM (10e6*cells)-1 in experiment [2]; 0.3 pM (10e6*cells)-1 in experiment [3]; 0.1 pM (10e6*cells)-1 in [4]; 1.6 pM (10e6*cells)-1 in experiment [5]; 0.8 pM (10e6*cells)-1 in experiment [6]. Moreover, the values for the Activity in experiment [7], in experiment [8] and in [9] were 4.1 pM (10e6*cells)-1, 0.1 pM (10e6*cells)-1 and 0.1 pM (10e6*cells)-1, respectively.

On to `NCCCC(NC(=O)c1ccc(NCC2CNc3nc(N)nc(O)c3C2)cc1)C(=O)O` (stereo not given), for which the Activity is recorded as 1.8 pM (10e6*cells)-1 in experiment [10]; 0.3 pM (10e6*cells)-1 in experiment [11]; 1.7 pM (10e6*cells)-1 in experiment [12]; 0 pM (10e6*cells)-1 in experiment [13]; 0.2 pM (10e6*cells)-1 in [14]; 0.9 pM (10e6*cells)-1 in experiment [16]. Also, the Activity is listed as 3.9 pM (10e6*cells)-1 in [17]; 0.6 pM (10e6*cells)-1 in experiment [19]; 0.2 pM (10e6*cells)-1 in experiment [21]; 0.2 pM (10e6*cells)-1 in [22]; 0 pM (10e6*cells)-1 in experiment [23]; 1 pM (10e6*cells)-1 in experiment [24]. For the same compound, the Activity in [25] is given as 0.1 pM (10e6*cells)-1; in [26] it was 0.2 pM (10e6*cells)-1; in [27] it was 0.3 pM (10e6*cells)-1; in [28], 0.6 pM (10e6*cells)-1; in experiment [29], 0.1 pM (10e6*cells)-1; in experiment [30] it was 4.1 pM (10e6*cells)-1. For the same compound, the IC50 in [15] is 470 µM; in experiment [20], 2 µM. The same compound showed an inhibition in [18] of 16%.
